Experimental data taken from ChEMBL document CHEMBL5331127, “Discovery of ARD-2051 as a Potent and Orally Efficacious Proteolysis Targeting Chimera (PROTAC) Degrader of Androgen Receptor for the Treatment of Advanced Prostate Cancer” (J Med Chem, 2023).

Experiments:
[1] = Drug concentration in CB17 SCID mouse plasma xenografted with human VCaP cells at 12.5 mg/kg, po measured after 6 hrs by LC-MS/MS analysis; assay type: ADME, organism-based
How it was run: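 SCID mice bearing one VCaP tumour each given a single oral 12.5 mg/kg dose in 100% PEG200. Plasma and tumour tissue collected at 6 and 24 h, 3 mice per time point. Values are mean ± SD.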

VCaP [2] = assay: Antitumor activity against human VCaP cells xenografted in CB17 SCID mouse assessed as tumor growth inhibition at 15 mg/kg, po administered for 21 days; assay type: functional; settings: 504 h, time 21 day, read-out: TGI
[3] = Plasma protein binding in human at 1 uM after 5 hrs by equilibrium dialysis based LC-MS/MS analysis; assay type: ADME, cell-free
How it was run: (§1)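 Equilibrium dialysis of pooled plasma of each species spiked at 1 μM against 0.1 M sodium phosphate, pH 7.4. 5 h at 37 °C with shaking at 60 rpm. Both sides matrix-matched, ACN/IS quench, LC/MS. % bound = 100 − (buffer/plasma peak-area ratio × 100); recovery also calculated. Warfarin as reference.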

[4] = Drug concentration in ICR mouse plasma at 10 mg/kg, po measured after 3 hrs; assay type: ADME, organism-based
How it was run: (§2)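 Mice given a single 10 mg/kg dose by oral gavage, 3 mice per time point. Plasma drug levels measured at 1, 3, 6 and 24 h; mean ± SD reported.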

[5] = Plasma protein binding in rat at 1 uM after 5 hrs by equilibrium dialysis based LC-MS/MS analysis; assay type: ADME, cell-free; how it was run: as §1
[6] = AUC(0 to t) in ICR mouse at 2 mg/kg, iv measured upto 24 hrs by LC-MS/MS analysis; assay type: ADME, organism-based; parameters: time < 24 hrs, dose 2 mg/kg, route iv; settings: in vivo
How it was run: (§3)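 Male ICR mice (2 mg/kg), male SD rats (1 mg/kg) or male Beagle dogs (1 mg/kg) given a single intravenous dose in 10% PEG400 + 90% PBS adjusted to pH 8.0 with NaOH.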

Cytochrome P450 2C9 = Cytochrome P450 2C9 (Homo sapiens, UniProt P11712); assay: Inhibition of CYP2C9 in human liver microsomes preincubated for 5 mins followed by NADPH addition and measured after 10 mins by LC/MS analysis; assay type: ADME, Microsome
Cytochrome P450 1A2 = biological target: T1, Cytochrome P450 1A2 (Homo sapiens, UniProt P05177); assay: Inhibition of CYP1A2 in human liver microsomes preincubated for 5 mins followed by NADPH addition and measured after 10 mins by LC/MS analysis; assay type: ADME, Microsome
T1 sequence (P05177 whole entry): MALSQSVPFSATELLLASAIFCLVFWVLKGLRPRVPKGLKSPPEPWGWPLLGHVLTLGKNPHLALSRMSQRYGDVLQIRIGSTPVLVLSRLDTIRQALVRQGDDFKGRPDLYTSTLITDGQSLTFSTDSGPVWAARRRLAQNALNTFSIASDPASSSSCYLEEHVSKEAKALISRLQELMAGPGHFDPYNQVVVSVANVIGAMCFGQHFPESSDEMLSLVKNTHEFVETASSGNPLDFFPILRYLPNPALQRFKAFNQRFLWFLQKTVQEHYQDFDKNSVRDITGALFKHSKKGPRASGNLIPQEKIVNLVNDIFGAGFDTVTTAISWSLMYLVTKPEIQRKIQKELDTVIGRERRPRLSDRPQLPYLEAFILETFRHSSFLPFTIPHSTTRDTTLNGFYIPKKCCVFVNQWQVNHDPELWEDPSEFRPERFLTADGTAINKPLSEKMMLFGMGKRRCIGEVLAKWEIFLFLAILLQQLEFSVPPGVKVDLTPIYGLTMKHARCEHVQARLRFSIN
How it was run: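 Human liver microsomes (0.2 mg/mL stock) in 0.1 M potassium phosphate pH 7.4, prewarmed 5 min at 37 °C with test compound. Phenacetin as substrate; reaction started with NADPH (8 mM stock) and run 10 min, in duplicate. α-Naphthoflavone as reference inhibitor; LC/MS read-out.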

[7] = biological target: T2, Androgen receptor (Homo sapiens) (UniProt P10275); assay: Induction of androgen receptor degradation in human VCaP cells at 1 uM after 24 hrs by Western blotting analysis relative to control; assay type: cell-based
T2 sequence (whole entry): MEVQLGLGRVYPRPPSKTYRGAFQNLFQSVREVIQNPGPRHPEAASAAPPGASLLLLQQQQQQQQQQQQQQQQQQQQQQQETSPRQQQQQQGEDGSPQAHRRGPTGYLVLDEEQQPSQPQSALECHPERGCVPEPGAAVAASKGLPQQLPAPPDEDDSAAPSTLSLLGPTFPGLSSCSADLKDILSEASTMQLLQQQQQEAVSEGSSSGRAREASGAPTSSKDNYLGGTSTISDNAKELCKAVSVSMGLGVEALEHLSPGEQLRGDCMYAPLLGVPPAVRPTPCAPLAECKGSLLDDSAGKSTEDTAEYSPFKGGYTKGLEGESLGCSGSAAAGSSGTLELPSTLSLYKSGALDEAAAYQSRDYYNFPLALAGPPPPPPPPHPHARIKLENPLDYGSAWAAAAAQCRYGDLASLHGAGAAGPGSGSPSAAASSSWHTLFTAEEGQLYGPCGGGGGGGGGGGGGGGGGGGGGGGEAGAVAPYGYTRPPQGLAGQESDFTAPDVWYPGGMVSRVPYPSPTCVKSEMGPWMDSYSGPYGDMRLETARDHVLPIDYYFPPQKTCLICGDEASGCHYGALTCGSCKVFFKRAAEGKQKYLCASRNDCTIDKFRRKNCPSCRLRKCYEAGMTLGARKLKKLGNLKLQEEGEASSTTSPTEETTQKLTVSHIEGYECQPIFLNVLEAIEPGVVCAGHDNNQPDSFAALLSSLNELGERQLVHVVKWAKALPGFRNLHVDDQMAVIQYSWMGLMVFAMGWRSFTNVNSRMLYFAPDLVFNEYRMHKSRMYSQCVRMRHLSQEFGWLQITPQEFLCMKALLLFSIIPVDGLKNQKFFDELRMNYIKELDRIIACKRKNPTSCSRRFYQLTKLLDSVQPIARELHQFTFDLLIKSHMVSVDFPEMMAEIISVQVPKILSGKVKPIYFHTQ
How it was run: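 VCaP cells treated for 24 h at 10, 100 or 1000 nM. AR protein measured by Western blotting.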

[8] = Half life in Sprague-Dawley rat at 1 mg/kg, iv measured upto 24 hrs by LC-MS/MS analysis; assay type: ADME, organism-based; settings: in vivo; how it was run: as §3
[9] = Volume of distribution at steady state in ICR mouse at 2 mg/kg, iv measured upto 24 hrs by LC-MS/MS analysis; assay type: ADME, organism-based; settings: in vivo
How it was run: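 Male ICR mice. IV 2 mg/kg and PO 5 mg/kg, both in 10% PEG400 + 90% PBS adjusted to pH 8.0. Plasma sampled to 24 h; F from IV and PO exposure.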

[10] = Drug concentration in ICR mouse plasma at 10 mg/kg, po measured after 6 hrs; assay type: ADME, organism-based; how it was run: as §2
Cytochrome P450 3A4 = Cytochrome P450 3A4 (Homo sapiens, UniProt P08684); assay: Inhibition of CYP3A4 in human liver microsomes using testosterone as substrate preincubated for 5 mins followed by NADPH addition and measured after 5 mins by LC/MS analysis; assay type: ADME, Microsome
VCaP [11] = assay: Growth inhibition in human VCaP cells incubated for 4 days by WST-8 assay; assay type: functional, cell-based; settings: 96 h

Cytochrome P450 2C9, sequence (P11712 whole entry): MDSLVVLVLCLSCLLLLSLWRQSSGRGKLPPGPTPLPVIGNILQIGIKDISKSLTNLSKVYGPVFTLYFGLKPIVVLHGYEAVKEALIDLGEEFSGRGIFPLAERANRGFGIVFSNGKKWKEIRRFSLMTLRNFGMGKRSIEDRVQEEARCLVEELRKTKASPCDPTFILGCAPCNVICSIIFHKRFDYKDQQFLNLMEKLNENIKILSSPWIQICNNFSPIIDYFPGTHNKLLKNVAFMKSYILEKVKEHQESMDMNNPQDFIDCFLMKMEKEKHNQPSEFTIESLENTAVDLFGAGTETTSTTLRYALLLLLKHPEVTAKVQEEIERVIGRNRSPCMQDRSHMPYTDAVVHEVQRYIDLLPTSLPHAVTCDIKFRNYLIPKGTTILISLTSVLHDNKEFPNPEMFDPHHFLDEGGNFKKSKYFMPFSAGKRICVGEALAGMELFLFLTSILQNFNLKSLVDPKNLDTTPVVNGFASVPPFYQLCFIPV
Cytochrome P450 3A4, sequence (P08684 whole entry): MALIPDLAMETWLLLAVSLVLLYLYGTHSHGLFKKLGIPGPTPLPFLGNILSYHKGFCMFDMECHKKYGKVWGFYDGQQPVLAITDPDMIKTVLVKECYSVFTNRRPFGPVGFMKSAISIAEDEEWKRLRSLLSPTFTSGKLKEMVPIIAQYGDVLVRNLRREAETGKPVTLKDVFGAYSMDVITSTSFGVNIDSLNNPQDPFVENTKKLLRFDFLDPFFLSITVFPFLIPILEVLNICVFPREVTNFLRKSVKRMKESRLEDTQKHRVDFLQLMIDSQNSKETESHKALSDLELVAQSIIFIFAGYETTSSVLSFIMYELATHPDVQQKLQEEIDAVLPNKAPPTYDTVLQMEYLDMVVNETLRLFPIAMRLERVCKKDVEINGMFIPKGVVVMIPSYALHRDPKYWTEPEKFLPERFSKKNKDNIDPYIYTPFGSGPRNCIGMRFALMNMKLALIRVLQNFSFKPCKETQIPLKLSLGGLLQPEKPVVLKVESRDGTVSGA

Work on `C[C@H]1CC2(CCN(c3ccc(C(=O)N4CCN(C5CN(c6ccc7c(c6)C(=O)N(C6CCC(=O)NC6=O)C7=O)C5)CC4)cc3)CC2)CN1c1ccc(C#N)c(Cl)c1` (some centres undefined) yielded a concentration at 6 h [1] of 985 ng/mL, an inhibition in vivo at 15 mg/kg (VCaP [2]) of 61% and a PPB [3] of 99.1%. It also gave a concentration at 3 h [4] of 664 ng/mL, a PPB [5] of 99.1% and an AUCt [6] of 8850 ng·h/mL. It also gave an IC50 (Cytochrome P450 2C9) of over 10 µM, an IC50 (Cytochrome P450 1A2) of over 10 µM and an Activity [7] of over 95%. It also gave a t1/2 [8] of 2.1 h, a Vdss [9] of 1.3 L/kg and a concentration at 6 h [10] of 369 ng/mL. It also gave an IC50 (Cytochrome P450 3A4) of over 10 µM and an IC50 (VCaP [11]) of 0.01 µM.
